Results on 4 compounds are retold here after ChEMBL document CHEMBL1124865, “Synthesis and biological evaluation of a series of parenteral 3'-quaternary ammonium cephalosporins” (J Med Chem, 1990).

Data set [1] is described as follows: Terminal half life in dogs at the dose of 60 mg/kg. In kind it is ADME, organism-based, Canis lupus familiaris. Further details: dose 60 mg/kg. To be noted: dog, in vivo. The method, boiled down:
(§1)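 Overnight-fasted female mongrel dogs with a Foley bladder catheter; bolus into the cephalic vein. Plasma and urine collected before dosing and over 24 h after. Antibacterial activity measured by microbiological assay.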

Another data set concerns Canis familiaris. As to the kind of experiment: Percent of dose in dogs urine at the dose of 60 mg/kg. The class given is functional, Canis lupus familiaris. The method, boiled down:
as §1

Data set [2] relates to Enterobacter cloacae. The data set is described as follows: Antibacterial activity against Enterobacter cloacae 265A. The class given is functional.
Data set [3] relates to Escherichia coli. As to the kind of experiment: Antibacterial activity against Escherichia coli EC14. The class given is functional. The following applies: Escherichia coli; read-out: MIC.
Data set [4] concerns Enterobacter cloacae. As to the kind of experiment: Antibacterial activity against Enterobacter cloacae EB5. The class given is functional.
The subject of data set [5] is Escherichia coli. The data set is described as follows: Antibacterial activity against Escherichia coli TEM. The class given is functional.
The test system of data set [6] is Klebsiella pneumoniae. The data set is described as follows: microbe, parasite or virus in culture. The class given is functional.
Data set [7] concerns Klebsiella pneumoniae. The data set is described as follows: Antibacterial activity against Klebsiella pneumoniae X26. The class given is functional. The following applies: Klebsiella pneumoniae; read-out: MIC.
Data set [8] concerns Pseudomonas aeruginosa. The data set is described as follows: In vivo efficacy against Pseudomonas aeruginosa infected mice treated at 1 hr and 5 hr post infection. In kind it is functional.
In data set [9] the test system is Staphylococcus aureus. The data set is described as follows: In vivo efficacy against Staphylococcus aureus infected mice treated at 1 hr and 5 hr post infection. In kind it is functional.
In data set [10] the test system is Escherichia coli. As to the kind of experiment: In vivo efficacy against Escherichia coli infected mice treated at 1 hr and 5 hr post infection. In kind it is functional.
For data set [11], the system named is Escherichia coli. The data set is described as follows: In vivo efficacy against Escherichia coli infections in mice. In kind it is functional. The following applies: Escherichia coli; read-out: MIC.
Data set [12] has as its system Pseudomonas aeruginosa. The data set is described as follows: In vivo efficacy against Pseudomonas aeruginosa infections in mice. In kind it is functional.
The subject of data set [13] is Staphylococcus aureus. As to the kind of experiment: In vivo efficacy against Staphylococcus aureus infections in mice. In kind it is functional.
In data set [14] the test system is Pseudomonas aeruginosa. The data set is described as follows: Antibacterial activity against Pseudomonas aeruginosa X528. In kind it is functional.
Data set [15] concerns Pseudomonas aeruginosa. The data set is described as follows: Antibacterial activity against Pseudomonas aeruginosa PS18. The class given is functional.
Data set [16] has as its system Staphylococcus aureus. As to the kind of experiment: Antibacterial activity against penicillin G resistance Staphylococcus aureus. In kind it is functional.
Data set [17] concerns Staphylococcus aureus. As to the kind of experiment: Antibacterial activity against penicillin G susceptible Staphylococcus aureus. The class given is functional.
Another data set has as its system Streptococcus pneumoniae. As to the kind of experiment: Antibacterial activity against Streptococcus pneumoniae. The class given is functional.
The subject of the next data set is Serratia marcescens. The data set is described as follows: Antibacterial activity against Serratia marcescens SE3. The class given is functional.
The next data set relates to Streptococcus pyogenes. As to the kind of experiment: Antibacterial activity against Streptococcus pyogenes. In kind it is functional.
The next data set concerns Enterococcus faecium. As to the kind of experiment: Antibacterial activity against Enterococcus faecium. In kind it is functional. To be noted: Enterococcus faecium; read-out: MIC.
Data set [18] deals with Escherichia coli. The data set is described as follows: In vitro relative hydrolysis rate against Escherichia coli IIIa. The class given is functional. The method, boiled down:
(§2)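 Spectrophotometric hydrolysis at 265 nm, substrate exposed to partially purified cell-free β-lactamase preparations; rate expressed as percentage of the cephaloridine rate.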

Data set [19] relates to Enterobacter cloacae. The data set is described as follows: In vitro relative hydrolysis rate against Enterobacter Ia. The class given is functional. The method in brief: as §2
The subject of data set [20] is Klebsiella pneumoniae. As to the kind of experiment: In vitro relative hydrolysis rate against Klebsiella IV. In kind it is functional. The method in brief:
as §2

Data set [21] concerns Pseudomonas aeruginosa. As to the kind of experiment: In vitro relative hydrolysis rate against Pseudomonas Id. In kind it is functional. The method in brief: as §2
Data set [22] has as its system Staphylococcus aureus. The data set is described as follows: In vitro relative hydrolysis rate against Staphylococcus aureus. In kind it is functional. The method in brief:
as §2

[23] abbreviates: Enterobacter cloacae, read-out: MIC.
Where [24] appears, read: Escherichia coli, read-out: MIC.
Where [25] appears, read: Klebsiella pneumoniae, read-out: MIC.
The mark [26] stands for this setting: Pseudomonas aeruginosa, read-out: ED50.
Where [27] appears, read: Staphylococcus aureus, read-out: ED50.
Where [28] appears, read: Escherichia coli, read-out: ED50.
The mark [29] stands for this setting: Pseudomonas aeruginosa, read-out: MIC.
Where [30] appears, read: Staphylococcus aureus, read-out: MIC.
The mark [31] stands for this setting: Streptococcus pneumoniae, read-out: MIC.
Where [32] appears, read: Serratia marcescens, read-out: MIC.
Setting [33] is: Streptococcus pyogenes, read-out: MIC.

≈ marks a conversion by molar mass, not a printed value.

Usually half-life stands for the time needed for the level to fall by half in the phase considered. High values mean slow loss, low ones fast loss. Usually ED50 stands for the midpoint of the dose-response relation.

Take `CO/N=C(\C(=O)N[C@@H]1C(=O)N2C(C(=O)[O-])=C(C[n+]3ccc4occc4c3)CS[C@H]12)c1csc(N)n1`: the half-life in [1] came to 1.33 h. For the same compound, in the data set on Canis familiaris, the “Percent of dose recovered in urine” value turned out to be 94%. Also, the MIC was 4 µg/mL (≈ 7.77 µM) with Enterobacter cloacae [2] (setting [23]); 0.015 µg/mL (≈ 0.0292 µM) in the data set on Escherichia coli [3]; 0.06 µg/mL (≈ 0.117 µM) with Enterobacter cloacae [4] (setting [23]); 0.03 µg/mL (≈ 0.0583 µM) in the data set with Escherichia coli [5] (setting [24]); 4 µg/mL (≈ 7.77 µM) in the data set with Klebsiella pneumoniae [6] (setting [25]); 0.015 µg/mL (≈ 0.0292 µM) in the data set with Klebsiella pneumoniae [7]. In addition, the MIC in the data set with Escherichia coli [11] worked out at 0.015 µg/mL (≈ 0.0292 µM); in the data set on Pseudomonas aeruginosa [12] (setting [29]) it was 4 µg/mL (≈ 7.77 µM); with Staphylococcus aureus [13] (setting [30]), 1 µg/mL (≈ 1.94 µM); with Pseudomonas aeruginosa [14] (setting [29]), 1 µg/mL (≈ 1.94 µM); with Pseudomonas aeruginosa [15] (setting [29]) it was 2 µg/mL (≈ 3.89 µM); with Staphylococcus aureus [16] (setting [30]), 4 µg/mL (≈ 7.77 µM). Moreover, the MIC in the data set on Staphylococcus aureus [17] (setting [30]) was 0.5 µg/mL (≈ 0.972 µM); in the data set on Streptococcus pneumoniae (setting [31]), under 0.008 µg/mL; in the data set with Serratia marcescens (setting [32]) it was 0.03 µg/mL (≈ 0.0583 µM); in the data set with Streptococcus pyogenes (setting [33]) it was under 0.008 µg/mL; in the data set on Enterococcus faecium it was over 128 µg/mL. In addition, the ED50 is 18 mg/kg with Pseudomonas aeruginosa [8] (setting [26]), under 0.6 mg/kg in the data set on Staphylococcus aureus [9] (setting [27]) and under 0.6 mg/kg in the data set on Escherichia coli [10] (setting [28]).

For `CO/N=C(\C(=O)N[C@@H]1C(=O)N2C(C(=O)[O-])=C(C[n+]3cccc4c(N)cccc43)CS[C@H]12)c1csc(N)n1`, the Hydrolysis rate was found to be 0.7 in the data set on Escherichia coli [18]; 1.1 in the data set on Enterobacter cloacae [19]; 6.8 in the data set with Klebsiella pneumoniae [20]; 0.6 in the data set with Pseudomonas aeruginosa [21]; 0.2 in the data set on Staphylococcus aureus [22]. Further, the MIC in the data set with Enterobacter cloacae [2] (setting [23]) worked out at 8 µg/mL (≈ 14.8 µM); with Escherichia coli [3], 0.015 µg/mL (≈ 0.0278 µM); in the data set on Enterobacter cloacae [4] (setting [23]) it was 0.06 µg/mL (≈ 0.111 µM); in the data set on Escherichia coli [5] (setting [24]), 0.015 µg/mL (≈ 0.0278 µM); with Klebsiella pneumoniae [6] (setting [25]) it was 2 µg/mL (≈ 3.71 µM); with Klebsiella pneumoniae [7] it was 0.015 µg/mL (≈ 0.0278 µM). The MIC in the data set with Escherichia coli [11] is 0.03 µg/mL (≈ 0.0556 µM); in the data set with Pseudomonas aeruginosa [12] (setting [29]) it was 2 µg/mL (≈ 3.71 µM); in the data set with Staphylococcus aureus [13] (setting [30]) it was 0.5 µg/mL (≈ 0.927 µM); in the data set with Pseudomonas aeruginosa [14] (setting [29]), 2 µg/mL (≈ 3.71 µM); in the data set on Pseudomonas aeruginosa [15] (setting [29]), 2 µg/mL (≈ 3.71 µM); in the data set with Staphylococcus aureus [16] (setting [30]) it was 2 µg/mL (≈ 3.71 µM). Besides, the MIC with Staphylococcus aureus [17] (setting [30]) was 1 µg/mL (≈ 1.85 µM); with Streptococcus pneumoniae (setting [31]), 0.015 µg/mL (≈ 0.0278 µM); with Serratia marcescens (setting [32]) it was 0.06 µg/mL (≈ 0.111 µM); in the data set on Streptococcus pyogenes (setting [33]), under 0.008 µg/mL; in the data set with Enterococcus faecium, 128 µg/mL (≈ 237 µM). In addition, the ED50 with Pseudomonas aeruginosa [8] (setting [26]) is 6 mg/kg; with Staphylococcus aureus [9] (setting [27]) it was 0.2 mg/kg; in the data set on Escherichia coli [10] (setting [28]) it was under 0.03 mg/kg.

On to `CO/N=C(\C(=O)N[C@@H]1C(=O)N2C(C(=O)[O-])=C(C[n+]3ccc(CC(=O)NO)cc3)CS[C@H]12)c1csc(N)n1` (stereo in doubt; 9), for which the Hydrolysis rate amounted to 0.1 in the data set with Escherichia coli [18]; 0.2 with Enterobacter cloacae [19]; 1.2 in the data set on Klebsiella pneumoniae [20]; 0.1 with Pseudomonas aeruginosa [21]; 6.9 in the data set with Staphylococcus aureus [22]. Besides, the MIC in the data set with Enterobacter cloacae [2] is 32 µg/mL (≈ 58.4 µM); with Escherichia coli [3], 0.03 µg/mL (≈ 0.0548 µM); with Enterobacter cloacae [4], 0.25 µg/mL (≈ 0.457 µM); in the data set with Escherichia coli [5], 0.03 µg/mL (≈ 0.0548 µM); with Klebsiella pneumoniae [6], 4 µg/mL (≈ 7.3 µM); with Klebsiella pneumoniae [7], 0.03 µg/mL (≈ 0.0548 µM). Also, the MIC came to 0.03 µg/mL (≈ 0.0548 µM) with Escherichia coli [11]; 16 µg/mL (≈ 29.2 µM) in the data set with Pseudomonas aeruginosa [12]; 1 µg/mL (≈ 1.83 µM) in the data set with Staphylococcus aureus [13]; 8 µg/mL (≈ 14.6 µM) with Pseudomonas aeruginosa [14]; 4 µg/mL (≈ 7.3 µM) against Pseudomonas aeruginosa [15]; 4 µg/mL (≈ 7.3 µM) with Staphylococcus aureus [16]. Further, the MIC against Staphylococcus aureus [17] is 2 µg/mL (≈ 3.65 µM); against Streptococcus pneumoniae, 0.03 µg/mL (≈ 0.0548 µM); in the data set with Serratia marcescens it was 0.125 µg/mL (≈ 0.228 µM); in the data set on Streptococcus pyogenes, 0.03 µg/mL (≈ 0.0548 µM); in the data set on Enterococcus faecium, 128 µg/mL (≈ 234 µM). Besides, the results for the ED50 in the data set with Pseudomonas aeruginosa [8], in the data set with Staphylococcus aureus [9] and with Escherichia coli [10] were 39 mg/kg, 1 mg/kg and under 0.3 mg/kg, respectively.

For `CO/N=C(\C(=O)N[C@@H]1C(=O)N2C(C(=O)[O-])=C(C[n+]3cccc4occc43)CS[C@H]12)c1csc(N)n1`, the half-life in data set [1] came out at 1.67 h. In the data set on Canis familiaris, the “Percent of dose recovered in urine” value worked out at 78%. Besides, the MIC came out at 4 µg/mL (≈ 7.77 µM) in the data set with Enterobacter cloacae [2] (setting [23]); 0.06 µg/mL (≈ 0.117 µM) with Escherichia coli [3]; 0.5 µg/mL (≈ 0.972 µM) with Enterobacter cloacae [4] (setting [23]); 0.06 µg/mL (≈ 0.117 µM) in the data set with Escherichia coli [5] (setting [24]); 8 µg/mL (≈ 15.5 µM) in the data set with Klebsiella pneumoniae [6] (setting [25]); 0.06 µg/mL (≈ 0.117 µM) in the data set on Klebsiella pneumoniae [7]. Further, the MIC with Pseudomonas aeruginosa [14] (setting [29]) is 4 µg/mL (≈ 7.77 µM); in the data set on Pseudomonas aeruginosa [15] (setting [29]), 8 µg/mL (≈ 15.5 µM); in the data set with Staphylococcus aureus [16] (setting [30]), 4 µg/mL (≈ 7.77 µM); with Staphylococcus aureus [17] (setting [30]) it was 0.5 µg/mL (≈ 0.972 µM); in the data set with Streptococcus pneumoniae (setting [31]), 0.06 µg/mL (≈ 0.117 µM); with Serratia marcescens (setting [32]), 0.25 µg/mL (≈ 0.486 µM). For the same compound, the MIC in the data set on Streptococcus pyogenes (setting [33]) was found to be 0.06 µg/mL (≈ 0.117 µM); with Enterococcus faecium, 32 µg/mL (≈ 62.2 µM).
